Data from paper PMC2225614 (The Journal of General Physiology, 2001).

Tests used:
[1] = tested on: CHM11 (RETα with OLFα pore module: S5, P region, S6, initial C-linker); assay: Genistein inhibition of chimeric channel CHM11; format: biochemical, bovine/rat
[2] = tested on: CHM34 (converse substitution in OLFα background); assay: Genistein inhibition of closed chimeric channel CHM34; format: biochemical, bovine/rat; conditions: closed channels
[3] = tested on: CHM20 (S5 domain exchanged between RETα and OLFα); assay: Genistein inhibition of closed chimeric channel CHM20; format: biochemical, bovine/rat; conditions: closed channels
Outline: (§1)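 Chimeric RETα/OLFα channels were expressed in Xenopus oocytes (50 nl of 50 ng/μl RNA, 2–7 d), and the vitelline membrane was removed. Inside-out patches were bathed in symmetrical 115 mM NaCl, 5 mM EGTA, 1 mM EDTA, 5 mM HEPES, pH 7.5, held at −75 mV. Test compound was preapplied 1 min to closed channels, then saturating 2 mM cGMP; residual current normalized to Imax.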

[4] = biological target: T1, CHM35 (RETα with Q417 substituted with a histidine) (Bos taurus, UniProt Q00194, Q417H); assay: Genistein inhibition of closed chimeric channel CHM35; format: biochemical, bovine/rat; conditions: closed channels
T1 sequence (Q00194 1-690 Q417H): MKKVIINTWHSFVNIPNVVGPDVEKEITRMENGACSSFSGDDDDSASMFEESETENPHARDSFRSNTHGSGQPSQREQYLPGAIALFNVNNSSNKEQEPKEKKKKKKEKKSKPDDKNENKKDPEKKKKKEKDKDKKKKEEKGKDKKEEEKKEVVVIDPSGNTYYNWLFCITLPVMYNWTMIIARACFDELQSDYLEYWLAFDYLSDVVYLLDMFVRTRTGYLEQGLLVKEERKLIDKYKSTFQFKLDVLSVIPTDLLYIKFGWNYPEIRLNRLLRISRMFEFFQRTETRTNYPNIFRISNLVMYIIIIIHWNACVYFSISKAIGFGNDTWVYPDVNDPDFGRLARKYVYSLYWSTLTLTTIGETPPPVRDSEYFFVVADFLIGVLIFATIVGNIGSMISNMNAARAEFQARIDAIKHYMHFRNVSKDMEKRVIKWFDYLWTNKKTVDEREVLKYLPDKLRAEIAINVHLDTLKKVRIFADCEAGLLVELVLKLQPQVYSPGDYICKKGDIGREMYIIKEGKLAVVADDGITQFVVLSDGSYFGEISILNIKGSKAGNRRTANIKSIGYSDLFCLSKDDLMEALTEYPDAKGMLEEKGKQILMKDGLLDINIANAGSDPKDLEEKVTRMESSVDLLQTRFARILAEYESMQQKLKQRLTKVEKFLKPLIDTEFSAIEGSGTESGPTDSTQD
Outline: as §1

[5] = biological target: T2, CHM23 (OLFα with RETα part of pore, S6 and part of C-linker) (Rattus norvegicus, UniProt Q00195, C329S/E325K/E350S/F357A/H396Q/I327V/I356V/K348R/K390R/L353F/Q399H/T383A/V373I/V394I); assay: Genistein inhibition of closed chimeric channel CHM23; format: biochemical, bovine/rat
T2 sequence (Q00195 1-664 E325K/I327V/C329S/K348R/E350S/L353F/I356V/F357A/V373I/T383A/K390R/V394I/H396Q/Q399H): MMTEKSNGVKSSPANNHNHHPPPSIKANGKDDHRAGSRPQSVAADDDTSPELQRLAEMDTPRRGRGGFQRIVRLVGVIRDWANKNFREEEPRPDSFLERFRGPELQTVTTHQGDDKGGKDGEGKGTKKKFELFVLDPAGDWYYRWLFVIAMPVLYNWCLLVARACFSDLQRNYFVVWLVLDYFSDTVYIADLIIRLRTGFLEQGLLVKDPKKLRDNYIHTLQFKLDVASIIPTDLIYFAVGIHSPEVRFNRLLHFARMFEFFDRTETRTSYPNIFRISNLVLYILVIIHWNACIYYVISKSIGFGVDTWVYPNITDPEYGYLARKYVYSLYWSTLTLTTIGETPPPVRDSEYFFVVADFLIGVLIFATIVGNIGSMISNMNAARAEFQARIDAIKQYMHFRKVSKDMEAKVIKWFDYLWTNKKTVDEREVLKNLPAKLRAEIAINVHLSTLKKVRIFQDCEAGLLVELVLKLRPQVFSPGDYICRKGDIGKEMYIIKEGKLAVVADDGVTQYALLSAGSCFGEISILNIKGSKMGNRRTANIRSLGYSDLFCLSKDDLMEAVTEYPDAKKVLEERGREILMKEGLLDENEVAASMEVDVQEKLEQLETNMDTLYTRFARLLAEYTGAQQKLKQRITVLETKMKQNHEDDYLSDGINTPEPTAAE
Outline: as §1

[6] = tested on: α-subunit of the rat olfactory CNG channel (OLFα); conditions: ref Molokanova et al. 2000; cited from earlier work

genistein inhibition [4]: did not reduce genistein inhibition | inhibition of closed channels [5]: 99%
Compound: O=c1c(-c2ccc(O)cc2)coc2cc(O)cc(O)c12 [genistein]
maximal inhibition ([1]; closed state, 500 μM genistein): ~15% | genistein sensitivity ([1]; open state, up to 500 μM genistein): completely insensitive | genistein inhibition [2]: neither substitution introduced genistein inhibition | effect of domain exchange on genistein inhibition [3]: did not alter genistein inhibition | genistein inhibition [6]: do not exhibit genistein inhibition
